Data taken from ChEMBL document CHEMBL1123811, “gem-Diphosphonate and gem-phosphonate-phosphate compounds with specific high density lipoprotein inducing activity” (1987).

How the values were obtained:
Type in all cases: functional
Rattus norvegicus [1] = species: Rattus norvegicus; assay: Activity to induce the elevation of HDL(High Density Lipoproteins)-Cholesterol in plasma lipids of male Wistar rats; set-up: concentration or dose not given beside the values
How it was run: (§1)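 Wistar rats on normal diet; groups were vehicle control, an internal-standard diphosphonate, and test compounds. Dosed daily for 4 days; diphosphonates were dissolved in water or suspended in 1% (carboxymethyl)cellulose, 4 mL/kg. On day 5, after overnight fast, rats were killed under ether. EDTA plasma was assayed enzymatically for HDL-C after heparin-CaCl2 precipitation of VLDL/LDL, phospholipids, triglycerides and α/β-cholesterol ratio. Results are given as % of control.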

Rattus norvegicus [2] = species: Rattus norvegicus; assay: Activity to induce the elevation of phospholipids in plasma lipids of male Wistar rats; set-up: concentration or dose not given beside the values; how it was run: as §1
Rattus norvegicus [3] = species: Rattus norvegicus; assay: Activity to induce the elevation of triglycerides in plasma lipids of male Wistar rats; set-up: concentration or dose not given beside the values; how it was run: as §1
Rattus norvegicus [4] = species: Rattus norvegicus; assay: Activity to induce the elevation of alpha/beta cholesterol ratio in plasma lipids of male Wistar rats; set-up: concentration or dose not given beside the values; how it was run: as §1
Rattus norvegicus [5] = assay: Activity to induce the elevation of HDL(High Density Lipoproteins)-Cholesterol in plasma lipids of male Wistar rats after po administration of 100 mg/kg/day
How it was run: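 Wistar rats on a normal diet were dosed daily for 4 days at the dose and route given. On day 5, after an overnight fast, they were killed under ether and blood was taken by decapitation into EDTA. Plasma HDL cholesterol was measured after heparin-CaCl2 precipitation of VLDL/LDL and is expressed as % change versus a vehicle control group.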

Rattus norvegicus [6] = assay: Activity to induce the elevation of alpha/beta cholesterol ratio in plasma lipids of male Wistar rats after po administration of 100 mg/kg/day
How it was run: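 Rats (Wistar, normal diet) were treated daily for 4 days and fasted overnight, and EDTA plasma was taken on day 5. Total cholesterol was measured enzymatically, and β-lipoprotein cholesterol after heparin-CaCl2 precipitation. The α/β-cholesterol ratio is reported as % change from vehicle-treated controls.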

Rattus norvegicus [7] = assay: Activity to induce the elevation of phospholipids in plasma lipids of male Wistar rats after po administration of 100 mg/kg/day
How it was run: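 Normal-diet Wistar rats were given the test agent once daily for 4 days and killed on day 5 after an overnight fast. Total plasma phospholipids (EDTA plasma) were measured chemically by the molybdate/vanadate reaction or enzymatically (phospholipid B test). Values are % of vehicle controls.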

Rattus norvegicus [8] = assay: Activity to induce the elevation of triglycerides in plasma lipids of male Wistar rats after po administration of 100 mg/kg/day
How it was run: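 Daily dosing of normal-diet Wistar rats ran for 4 days, with sacrifice on day 5 after an overnight fast. Plasma was collected by decapitation into EDTA. Total triglycerides were measured enzymatically and expressed as % change relative to the vehicle control group.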

Rattus norvegicus [9] = species: Rattus norvegicus; assay: Activity to induce the elevation of alpha/beta cholesterol ratio of male Wistar rats; set-up: concentration or dose not given beside the values; how it was run: as §1
Rattus norvegicus [10] = species: Rattus norvegicus; assay: Activity to induce the elevation of phospholipids of male Wistar rats; set-up: concentration or dose not given beside the values; how it was run: as §1
Rattus norvegicus [11] = species: Rattus norvegicus; assay: Activity to induce the elevation of HDL(High Density Lipoproteins)-Cholesterol of male Wistar rats; set-up: concentration or dose not given beside the values; how it was run: as §1
Rattus norvegicus [12] = species: Rattus norvegicus; assay: Activity to induce the elevation of triglycerides of male Wistar rats; set-up: concentration or dose not given beside the values; how it was run: as §1

Compound | Percent change in alpha/beta cholesterol ratio versus control (Rattus norvegicus [9]) | Plasma phospholipids, % change versus control (Rattus norvegicus [10]) | HDL-cholesterol change relative to control (%) (Rattus norvegicus [11]) | Percent change in plasma triglycerides versus control (Rattus norvegicus [12]) | other results
CCCCCCCCCCCCCCCC(O)(P(=O)(OC)OC)P(=O)(OC)OC | – | – | – | – | Control (Rattus norvegicus [1]): -3%; Control (Rattus norvegicus [2]): 4%; Control (Rattus norvegicus [3]): 14%; Control (Rattus norvegicus [4]): -38%
CCOC(=O)C(C)(C)Oc1ccc(Cl)cc1 [CLOFIBRATE] | – | – | – | – | Control (Rattus norvegicus [5]): -34%; Control (Rattus norvegicus [6]): -53%; Control (Rattus norvegicus [7]): -22%; Control (Rattus norvegicus [8]): 28%
CC(C)OC(=O)C(C)(C)Oc1ccc(C(=O)c2ccc(Cl)cc2)cc1 [FENOFIBRATE] | – | – | – | – | Control (Rattus norvegicus [5]): -45%; Control (Rattus norvegicus [6]): -80%; Control (Rattus norvegicus [7]): -19%; Control (Rattus norvegicus [8]): 12%
COP(=O)(OC)C(Cl)(Cc1ccc(Cl)cc1)P(=O)(OC)OC | – | – | – | – | Control (Rattus norvegicus [1]): 10%; Control (Rattus norvegicus [2]): 7%; Control (Rattus norvegicus [3]): 11%; Control (Rattus norvegicus [4]): 81%
CCCCCCCCCCCCCCOc1ccc(CC(P(=O)(OCC)OCC)P(=O)(OCC)OCC)cc1 | – | – | – | – | Control (Rattus norvegicus [1]): 27%; Control (Rattus norvegicus [2]): -4%; Control (Rattus norvegicus [3]): -27%; Control (Rattus norvegicus [4]): -28%
COP(=O)(OC)OC(c1cc(C)ccc1C)P(=O)(OC)OC (stereo unspecified) | 15% | -16% | 10% | -3% | –
COP(=O)(OC)OC(CC(C)(C)C)P(=O)(OC)OC (stereo unspecified) | 44% | 18% | 47% | -9% | –
CCCCCCCCCCCCCCOc1ccc(CC(P(=O)(OC)OC)P(=O)(OC)OC)cc1 | – | – | – | – | Control (Rattus norvegicus [1]): 20%; Control (Rattus norvegicus [2]): 10%; Control (Rattus norvegicus [3]): 4%; Control (Rattus norvegicus [4]): 14%
COP(=O)(OC)C(CCCOc1ccccc1)P(=O)(OC)OC | -13% | -11% | 6% | 2% | –
COP(=O)(OC)C(O)(c1ccc(Cl)cc1)P(=O)(OC)OC | 130% | 19% | 44% | 15% | –
COP(=O)(OC)C(Cl)(CCCOc1ccccc1)P(=O)(OC)OC | – | – | – | – | Control (Rattus norvegicus [1]): 57%; Control (Rattus norvegicus [2]): 15%; Control (Rattus norvegicus [3]): -3%; Control (Rattus norvegicus [4]): -42%
COP(=O)(OC)C(CCCc1ccccc1)P(=O)(OC)OC | 49% | 33% | 52% | 42% | –
COP(=O)(OC)OC(c1ccc(C(=O)c2ccc(Cl)cc2)cc1)P(=O)(OC)OC (stereo unspecified) | 55% | 53% | 33% | 0% | –
COP(=O)(OC)OC(C1CCCCC1)P(=O)(OC)OC (stereo unspecified) | -20% | 0% | 5% | -46% | –
CCOP(=O)(OCC)C(Cl)(CCCc1ccccc1)P(=O)(OCC)OCC | – | – | – | – | Control (Rattus norvegicus [1]): -2%; Control (Rattus norvegicus [2]): 27%; Control (Rattus norvegicus [3]): -4%; Control (Rattus norvegicus [4]): -23%
COP(=O)(OC)OC(c1ccc2ccccc2c1)P(=O)(OC)OC (stereo unspecified) | 134% | 27% | 47% | 28% | –
O=P(O)(O)C(CCCc1ccccc1)P(=O)(O)O | 14% | 12% | 3% | 11% | –
O=P(O)(O)C(CCCOc1ccccc1)P(=O)(O)O | -57% | -6% | -18% | -7% | –
COP(=O)(OC)OC(C(C)(C)c1ccc(Cl)cc1)P(=O)(OC)OC (stereo unspecified) | 59% | 37% | 56% | -7% | –
COP(=O)(OC)C(O)(c1ccccc1)P(=O)(OC)OC | 80% | 57% | 13% | 4% | –
COP(=O)(OC)C(Cl)(CCCc1ccccc1)P(=O)(OC)OC | – | – | – | – | Control (Rattus norvegicus [1]): 26%; Control (Rattus norvegicus [2]): 24%; Control (Rattus norvegicus [3]): -36%; Control (Rattus norvegicus [4]): -9%
O=P(O)(O)C(CCc1ccccc1)P(=O)(O)O | -27% | -16% | -24% | -17% | –
CCOP(=O)(OCC)C(Cc1ccc(Cl)cc1)P(=O)(OCC)OCC | 22% | 23% | 26% | 8% | –
COP(=O)(OC)OC(c1cccc(Cl)c1)P(=O)(OC)OC (stereo unspecified) | 69% | 14% | 56% | -37% | –
CCCCOP(=O)(OCCCC)OC(c1ccc(Cl)cc1)P(=O)(OCCCC)OCCCC (stereo unspecified) | -53% | 13% | -10% | -11% | –
COP(=O)(OC)OC(c1ccc(Cl)cc1Cl)P(=O)(OC)OC (stereo unspecified) | 39% | 28% | 51% | 13% | –
COP(=O)(OC)C(CCc1ccccc1)P(=O)(OC)OC | 82% | 16% | 40% | 22% | –
COP(=O)(OC)C(O)(c1ccc(C)cc1)P(=O)(OC)OC | 68% | 19% | 19% | 43% | –
COP(=O)(O)C(CCCc1ccccc1)P(=O)(O)OC (stereo unspecified) | -23% | 11% | -9% | 9% | –
